The target of data set [1] is PS1-NTF (Homo sapiens, UniProt P49768). The data set is classed as binding. Conditions: HeLa membranes; for PS1-NTF photolabeling: irradiation ~350 nm. The method, boiled down:
(§1)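 HeLa membranes (800 μg/1.2 mL PBS) incubated 1 h at 37 °C with clickable photoprobe (20 nM) with or without competing GSI (1 μM), then irradiated at ~350 nm for 30 min at 4 °C and pelleted. Click reaction in PBS: TCEP 1.0 mM, CuSO4 1.0 mM, TBTA 0.1 mM, biotin-azide 0.1 mM, 1 h RT with agitation. Pelleted membranes solubilized in RIPA, streptavidin-enriched, SDS-PAGE, Western blot.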

In data set [2] the test system is intracellular γ-secretase. The note with it: previous studies; cited from earlier work.
Data set [3] has as its target T1, signal peptide peptidase (SPP) (Homo sapiens, UniProt Q8TCT9).
T1 sequence (Q8TCT9 1-377): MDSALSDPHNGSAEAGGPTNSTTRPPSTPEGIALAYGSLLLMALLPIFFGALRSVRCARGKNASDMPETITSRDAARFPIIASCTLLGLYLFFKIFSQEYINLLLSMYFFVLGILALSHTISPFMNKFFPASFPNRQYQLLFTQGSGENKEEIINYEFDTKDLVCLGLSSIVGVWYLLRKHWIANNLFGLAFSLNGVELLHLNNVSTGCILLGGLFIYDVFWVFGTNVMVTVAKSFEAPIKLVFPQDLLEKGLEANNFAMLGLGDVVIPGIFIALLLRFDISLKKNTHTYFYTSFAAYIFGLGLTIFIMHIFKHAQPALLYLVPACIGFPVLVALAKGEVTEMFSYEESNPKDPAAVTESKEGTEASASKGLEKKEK
The data set is classed as binding. The note with it: HeLa membranes, probe 20 nM. The method, boiled down: as §1

Data set [4] addresses PS1-CTF (Homo sapiens, UniProt P49768). The data set is classed as binding. Conditions: HeLa membranes, probe 20 nM. Summed up: as §1

“Also recorded” adds a separate entry of the source.

Take `CC(C)C[C@H](NC(=O)[C@H](Cc1ccccc1)C[C@@H](O)[C@H](Cc1ccccc1)NC(=O)OC(C)(C)C)C(=O)N[C@@H](Cc1ccccc1)C(N)=O` [compound 1, reference compound]: in data set [1] (competitor 1 μM, probe 2 or 4), the “blocking of PS1-NTF labeling by competitor” value is listed as “PS1-NTF labeling was blocked”.

Take `CC(C)C[C@H](NC(=O)[C@H](Cc1ccccc1)C[C@@H](O)[C@H](Cc1ccccc1)NC(=O)c1ccc(C(=O)c2ccccc2)cc1)C(=O)N[C@@H](Cc1ccccc1)C(=O)NCCCCCNC(=O)CCCC[C@@H]1SC[C@@H]2NC(=O)N[C@@H]21` [compound 2]: the “cell penetration (plasma membrane, access to intracellular γ-secretase)” value in data set [2] was “cannot”.

For `C#CCCCCNC(=O)[C@H](Cc1ccccc1)NC(=O)[C@H](CC(C)C)NC(=O)[C@H](Cc1ccccc1)C[C@@H](O)[C@H](Cc1ccccc1)NC(=O)c1ccc(C(=O)c2ccccc2)cc1` [compound 4], the “labeling efficiency of PS1-NTF relative to 2 (fold less)” value in data set [1] (probe 20 nM, after click reaction with biotin-azide) is 2–3 fold. Also, the PS1-NTF photolabeling entry in data set [1] (probe 20 nM) is recorded as “efficient PS1-NTF photolabeling; also recorded: strongly labeled PS1-NTF vs. CTF”. The SPP photolabeling entry in data set [3] is “minimal labeling of SPP”.

In the case of `C#CCCCCNC(=O)[C@H](Cc1ccc(C(=O)c2ccccc2)cc1)NC(=O)[C@H](CC(C)C)NC(=O)[C@H](Cc1ccccc1)C[C@@H](O)[C@H](Cc1ccccc1)NC(=O)OC(C)(C)C` [compound 5], the PS1-CTF photolabeling entry in data set [4] was “expected preference for PS1-CTF”. In addition, in data set [1] (probe 20 nM), the PS1-NTF photolabeling result is reported as “minimal PS1-NTF labeling”. For the same compound, the SPP photolabeling result in data set [3] is “significant labeling of SPP”.

The values above are taken from article PMC3321063 (Bioorganic & medicinal chemistry letters, 2012).
